Experimental findings from ChEMBL document CHEMBL1155548, “Synthesis and evaluation of new endomorphin-2 analogues containing (Z)-alpha,beta-didehydrophenylalanine (Delta(Z)Phe) residues” (J Med Chem, 2010) are described below.

The experiment addresses Delta-type opioid receptor (Homo sapiens, UniProt P41143). The experiment is described as follows: Displacement of [3H]DPDPE from human delta opioid receptor expressed in HEK293 cells up to 100 uM. The class given is cell-based. In a few lines: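 Crude membranes from transfected cells: HN9.10 cells expressing rat μ-opioid receptor, competed against μ-selective agonist [³H]DAMGO; HEK293 cells expressing human δ-opioid receptor, competed against δ-selective agonist [³H]DPDPE. Competitive displacement with three independent experiments, fitted by non-linear regression; Ki derived from IC50 via Cheng–Prusoff equation.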
In general terms: Loss of bound radioactivity is the signal in a displacement assay; it reports binding, not function.

Delta-type opioid receptor, sequence (P41143 whole entry): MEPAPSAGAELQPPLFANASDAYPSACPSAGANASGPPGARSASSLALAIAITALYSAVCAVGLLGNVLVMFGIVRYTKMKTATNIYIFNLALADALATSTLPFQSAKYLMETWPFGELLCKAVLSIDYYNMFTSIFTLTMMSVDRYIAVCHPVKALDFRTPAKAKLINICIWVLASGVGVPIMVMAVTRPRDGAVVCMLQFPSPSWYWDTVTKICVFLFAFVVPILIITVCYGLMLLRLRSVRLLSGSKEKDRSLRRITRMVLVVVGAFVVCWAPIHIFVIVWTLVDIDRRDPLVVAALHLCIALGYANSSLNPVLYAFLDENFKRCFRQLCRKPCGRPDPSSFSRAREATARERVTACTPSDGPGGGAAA

For `NC(=O)[C@H](Cc1ccccc1)NC(=O)/C(=C/c1ccccc1)NC(=O)[C@@H]1CCCN1C(=O)[C@@H](N)Cc1ccc(O)cc1`, the Ki entry is on record as “Not Active”.
